Results from ChEMBL document CHEMBL4024752, “Noncovalent Protein Arginine Deiminase (PAD) Inhibitors Are Efficacious in Animal Models of Multiple Sclerosis” (J Med Chem, 2017).
Blank lines part the entries; values can stand above or below the molecule they belong to. Active and inactive are the calls of the source. The calls are words filed in the database; no cut-off is given here.

Experiments:
[1] = molecular target: Protein-arginine deiminase type-4 (Homo sapiens, UniProt Q9UM07); assay: Inhibition of full length human GST-tagged PAD4 expressed in baculovirus infected Sf9 insect cells preincubated for 30 mins followed by substrate addition measured after 30 mins
Sequence of Protein-arginine deiminase type-4 (Q9UM07 whole entry): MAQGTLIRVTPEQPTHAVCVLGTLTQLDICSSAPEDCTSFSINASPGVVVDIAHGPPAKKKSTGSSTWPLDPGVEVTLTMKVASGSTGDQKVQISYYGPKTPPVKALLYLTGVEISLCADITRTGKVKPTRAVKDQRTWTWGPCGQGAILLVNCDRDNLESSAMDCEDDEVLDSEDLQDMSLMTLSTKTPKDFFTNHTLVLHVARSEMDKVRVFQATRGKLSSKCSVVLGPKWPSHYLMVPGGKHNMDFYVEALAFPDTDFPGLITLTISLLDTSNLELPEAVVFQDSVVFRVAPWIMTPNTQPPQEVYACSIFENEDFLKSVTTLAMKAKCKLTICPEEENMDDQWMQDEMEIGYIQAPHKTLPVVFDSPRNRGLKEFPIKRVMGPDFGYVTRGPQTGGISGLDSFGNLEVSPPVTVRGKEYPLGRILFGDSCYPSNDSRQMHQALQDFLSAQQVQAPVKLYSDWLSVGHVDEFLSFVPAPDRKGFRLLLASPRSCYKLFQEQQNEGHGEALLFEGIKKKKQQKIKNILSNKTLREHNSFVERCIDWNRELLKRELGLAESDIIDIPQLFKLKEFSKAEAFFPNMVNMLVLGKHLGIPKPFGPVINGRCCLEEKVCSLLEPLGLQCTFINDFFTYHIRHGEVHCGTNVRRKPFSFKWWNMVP

[2] = molecular target: T1, Protein-arginine deiminase type-1 (Homo sapiens, UniProt Q9ULC6); assay: Inhibition of full length human GST-tagged PAD1 expressed in baculovirus infected Sf9 insect cells preincubated for 30 mins followed by substrate addition measured after 30 mins
T1 sequence (Q9ULC6 whole entry): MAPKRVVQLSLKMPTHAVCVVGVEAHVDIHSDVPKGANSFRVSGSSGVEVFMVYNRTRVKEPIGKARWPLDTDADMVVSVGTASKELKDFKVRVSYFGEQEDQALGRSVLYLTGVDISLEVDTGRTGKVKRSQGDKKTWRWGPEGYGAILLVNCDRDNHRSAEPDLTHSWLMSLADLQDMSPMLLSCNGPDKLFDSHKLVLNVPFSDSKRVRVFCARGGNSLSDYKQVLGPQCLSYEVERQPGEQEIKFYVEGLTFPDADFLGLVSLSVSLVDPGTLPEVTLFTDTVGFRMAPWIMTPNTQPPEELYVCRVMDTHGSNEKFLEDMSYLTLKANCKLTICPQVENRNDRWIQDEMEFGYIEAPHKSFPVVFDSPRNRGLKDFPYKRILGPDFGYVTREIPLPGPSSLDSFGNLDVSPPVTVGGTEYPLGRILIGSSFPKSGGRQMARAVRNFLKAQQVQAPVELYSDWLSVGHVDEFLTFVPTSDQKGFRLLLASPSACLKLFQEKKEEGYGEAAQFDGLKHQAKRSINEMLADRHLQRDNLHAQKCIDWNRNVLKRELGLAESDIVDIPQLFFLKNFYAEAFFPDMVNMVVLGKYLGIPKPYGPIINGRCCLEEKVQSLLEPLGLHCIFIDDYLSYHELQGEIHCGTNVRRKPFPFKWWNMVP
Summary of the method: (§1)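 Colorimetric citrulline assay at 37 °C in 100 mM Tris, 100 mM NaCl, 10 mM CaCl2, 5 mM DTT, pH 7.5, with about 5% DMSO. Enzyme (hPAD1 50 nM, mPAD2 100 nM) was preincubated with inhibitor (0.1–10 mM) for 30 min. Substrate was then added at 5 mM final for a further 30 min. Diacetyl monoxime/thiosemicarbazide reagent was added, samples were boiled 15 min, and A530 was read.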

[3] = molecular target: Protein-arginine deiminase type-2 (Mus musculus, UniProt Q08642); assay: Inhibition of full length mouse GST-tagged PAD2 expressed in baculovirus infected Sf9 insect cells preincubated for 30 mins followed by substrate addition measured after 30 mins; summary of the method: as §1
Sequence of Protein-arginine deiminase type-2 (Q08642 whole entry, the tested form may be a part): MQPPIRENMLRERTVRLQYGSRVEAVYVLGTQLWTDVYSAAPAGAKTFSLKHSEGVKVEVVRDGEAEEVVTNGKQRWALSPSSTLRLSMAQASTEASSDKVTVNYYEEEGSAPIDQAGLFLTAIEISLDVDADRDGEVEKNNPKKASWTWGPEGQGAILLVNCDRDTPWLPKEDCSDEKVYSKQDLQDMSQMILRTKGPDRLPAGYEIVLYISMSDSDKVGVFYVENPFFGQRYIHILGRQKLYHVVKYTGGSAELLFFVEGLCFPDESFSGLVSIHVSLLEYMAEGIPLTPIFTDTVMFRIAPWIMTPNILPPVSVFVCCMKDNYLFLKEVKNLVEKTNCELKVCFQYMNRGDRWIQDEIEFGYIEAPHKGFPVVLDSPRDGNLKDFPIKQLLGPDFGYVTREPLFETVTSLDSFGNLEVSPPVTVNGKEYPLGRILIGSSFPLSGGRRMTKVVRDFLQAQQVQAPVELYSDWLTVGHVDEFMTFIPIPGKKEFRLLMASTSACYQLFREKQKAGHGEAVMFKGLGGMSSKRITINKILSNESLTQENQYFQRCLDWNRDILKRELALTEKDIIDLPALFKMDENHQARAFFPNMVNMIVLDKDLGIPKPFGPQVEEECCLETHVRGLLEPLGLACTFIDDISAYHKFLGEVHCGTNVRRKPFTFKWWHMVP

Mus musculus [4] = assay: Antiinflammatory activity in MOG (35 to 55 residues)-induced C57BL/6 mouse autoimmune encephalomyelitis model assessed as improvement in physical disability at 50 mg/kg, ip administered daily measured on day 35 post immunization; type: functional, organism-based
Summary of the method: (§2)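 Female C57BL/6 mice, 8 weeks old, were immunized s.c. with 100 µg MOG peptide in CFA, plus 400 ng pertussis toxin i.p. at immunization and again at 48 h. Daily i.p. dosing at 50 mg/kg in PBS (pH 7.5) began at clinical score 2 and continued up to 60 days. Controls got an equal volume of PBS (n=5 vs 7). Clinical score and body weight were recorded daily.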

Mus musculus [5] = assay: Antiinflammatory activity in MOG (35 to 55 residues)-induced C57BL/6 mouse autoimmune encephalomyelitis model assessed as survival rate at 50 mg/kg, ip administered daily up to 60 days (reference value: 80%); type: functional; settings: C57BL/6, ip, 1440 h
Mus musculus [6] = assay: Antiinflammatory activity in MOG (35 to 55 residues)-induced C57BL/6 mouse autoimmune encephalomyelitis model assessed as reduction in inflammation in spinal cord at 50 mg/kg, ip administered daily measured at day 60 post immunization; type: functional, organism-based; settings: in the assay text read “brain” for “spinal cord”
Summary of the method: (§3)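 MOG/CFA-immunized female C57BL/6 mice were treated daily at 50 mg/kg i.p. in PBS from score 2 for up to 60 days; controls received PBS. At study end, brain and spinal cord sections were stained with H&E and Luxol Fast Blue. Inflammation was quantified as inflamed area over total tissue area by positive pixel count.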

Mus musculus [7] = assay: Antiinflammatory activity in MOG (35 to 55 residues)-induced C57BL/6 mouse autoimmune encephalomyelitis model assessed as reduction in lesions in cerebellum at 50 mg/kg, ip administered daily up to 60 days by LFB/H and E staining based assay; type: functional, organism-based; summary of the method: as §3
Mus musculus [8] = assay: Antiinflammatory activity in MOG (35 to 55 residues)-induced C57BL/6 mouse autoimmune encephalomyelitis model assessed as reduction in lesions in olfactory tract at 50 mg/kg, ip administered daily up to 60 days by LFB/H and E staining based assay; type: functional, organism-based; summary of the method: as §3
Mus musculus [9] = assay: Antiinflammatory activity in MOG (35 to 55 residues)-induced C57BL/6 mouse autoimmune encephalomyelitis model assessed as reduction in lesions in internal capsule at 50 mg/kg, ip administered daily by LFB/H and E staining based assay; type: functional, organism-based; summary of the method: as §3
Mus musculus [10] = assay: Antiinflammatory activity in MOG (35 to 55 residues)-induced C57BL/6 mouse autoimmune encephalomyelitis model assessed as reduction in accumulation of CD3 positive T-cells in brain at 50 mg/kg, ip administered daily up to 60 days by immunohistochemistry; type: functional, organism-based
Summary of the method: (§4)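 MOG/CFA-immunized female C57BL/6 mice were dosed daily at 50 mg/kg i.p. in PBS from score 2 for up to 60 days; PBS controls n=5, treated n=7. Brain sections were immunostained with anti-CD3. Stained cells per µm² were averaged over randomly selected areas.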

Mus musculus [11] = assay: Antiinflammatory activity in MOG (35 to 55 residues)-induced C57BL/6 mouse autoimmune encephalomyelitis model assessed as reduction in accumulation of CD3 positive T-cells in internal capsule at 50 mg/kg, ip administered daily up to 60 days by immunohistochemistry; type: functional, organism-based; summary of the method: as §4
Mus musculus [12] = assay: Antiinflammatory activity in MOG (35 to 55 residues)-induced C57BL/6 mouse autoimmune encephalomyelitis model assessed as reduction in accumulation of CD3 positive T-cells in cerebellum at 50 mg/kg, ip administered daily up to 60 days by immunohistochemistry; type: functional, organism-based; summary of the method: as §4
[13] = Elimination rate constant in C57BL/6 mouse serum at 50 mg/kg, ip administered as single dose measured up to 360 mins by UPLC-MS analysis; type: ADME, organism-based
Summary of the method: (§5)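 Healthy female C57BL/6 mice (n = 27, 18–22 g) received one i.p. dose of 50 mg/kg, given as a 10 mg/mL aqueous solution (equimolar HCl, pH raised to 6 with NaHCO3). Blood and brain were sampled at 0, 5, 15, 30, 45, 60, 120, 240 and 360 min, 3 mice per time point. Samples were spiked with benzophenone internal standard, lyophilized, extracted into methanol, and quantified by C18 UPLC-MS.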

[14] = Half life in C57BL/6 mouse serum at 50 mg/kg, ip administered as single dose by UPLC-MS analysis; type: ADME, organism-based; summary of the method: as §5
[15] = Cmax in C57BL/6 mouse serum at 50 mg/kg, ip administered as single dose measured up to 360 mins by UPLC-MS analysis; type: ADME, organism-based; parameters: dose 50 mg/kg, route intraperitoneal; summary of the method: as §5
[16] = Tmax in C57BL/6 mouse serum at 50 mg/kg, ip administered as single dose measured up to 360 mins by UPLC-MS analysis; type: ADME, organism-based; summary of the method: as §5
[17] = AUC (0 to 360 mins) in C57BL/6 mouse serum at 50 mg/kg, ip administered as single dose by UPLC-MS analysis; type: ADME, organism-based; parameters: dose 50 mg/kg, time < 6 hr, route intraperitoneal; summary of the method: as §5
[18] = Elimination rate constant in C57BL/6 mouse brain at 50 mg/kg, ip administered as single dose measured up to 360 mins by UPLC-MS analysis; type: ADME, organism-based; summary of the method: as §5
[19] = Half life in C57BL/6 mouse brain at 50 mg/kg, ip administered as single dose by UPLC-MS analysis; type: ADME, organism-based; summary of the method: as §5
[20] = Cmax in C57BL/6 mouse brain at 50 mg/kg, ip administered as single dose measured up to 360 mins by UPLC-MS analysis; type: ADME, organism-based; parameters: dose 50 mg/kg, route intraperitoneal; summary of the method: as §5
[21] = Tmax in C57BL/6 mouse brain at 50 mg/kg, ip administered as single dose measured up to 360 mins by UPLC-MS analysis; type: ADME, organism-based; summary of the method: as §5
[22] = AUC (0 to 360 mins) in C57BL/6 mouse brain at 50 mg/kg, ip administered as single dose by UPLC-MS analysis; type: ADME, organism-based; parameters: time < 6 hr, dose 50 mg/kg, route intraperitoneal; summary of the method: as §5
Mus musculus [23] = assay: Toxicity in MOG (35 to 55 residues)-induced C57BL/6 mouse autoimmune encephalomyelitis model assessed as bdoy weight cahnges at 50 mg/kg, ip administered daily up to 60 days; type: organism-based; settings: in vivo, 1440 h; summary of the method: as §2

Ki [1]: 2820 µM
Ki [2]: 1090 µM
Ki [3]: 282 µM
Compound: O=C(N[C@@H](CCn1ccnn1)C(=O)NCc1ccccc1)c1ccco1

Ki [2]: 112 µM
Ki [3]: 71 µM
Compound: Cn1cccc1C(=O)N[C@@H](CCn1ccnn1)C(=O)NCc1ccccc1

Compound: Cl.Cn1cccc1C(=O)N[C@@H](CCn1ccnc1)C(=O)NCc1ccccc1
Activity (Mus musculus [4]): Active
survival at 50 mg/kg (Mus musculus [5]): 100%
Activity (Mus musculus [6]): Active
Activity (Mus musculus [7]): Active
Activity (Mus musculus [8]): Active
Activity (Mus musculus [9]): Active
Activity (Mus musculus [10]): Active
Activity (Mus musculus [11]): Active
Activity (Mus musculus [12]): Active
k el at 6 h [13]: 0.000333 s⁻¹
half-life [14]: 34.8 min
Cmax [15]: 12000 ng/mL
Tmax [16]: 15 min
AUC(0-t) at 6 h [17]: 8460 ng·h/mL
k el at 6 h [18]: 0.0003 s⁻¹
half-life [19]: 38.5 min
Cmax [20]: 170 ng/mL
Tmax [21]: 15 min
AUC(0-t) at 6 h [22]: 105 ng·h/mL
Activity (Mus musculus [23]): Non-Toxic
